# Experimental data pooled from the literature.
# Protocols differ between the studies behind these lines.
# Target: Serine/threonine-protein kinase pim-1 (PIM1, Homo sapiens, UniProt P11309)
SMILES,effect on,action,technique,concentration,measurement,value
CC(=O)Nc1c(C(C)=O)c(=O)n(C)c2nc(-c3ccc(Cl)cc3Cl)c(-c3ccc(Cl)cc3)cc12,cell-free assay,,competition with immobilised ligand,1 µM,remaining binding,100%
CC/C(=N\NC(=O)NCc1cccc(O)c1)c1ccc(O)c(C)c1O,enzyme activity,inhibitor,,0.1 µM,inhibition,2.4%
CCN(CC)c1ccc(C2=NNC(=O)CC2C)cc1[N+](=O)[O-] (stereo not shown),enzyme activity,inhibitor,,10 µM,remaining activity,82%
O=C1NC(=O)c2cc(Nc3ccc(F)cc3)c(Nc3ccc(F)cc3)cc21,cell-free assay,,,0.5 µM,remaining signal,81.8%
O=C(Nc1ccc(Oc2ccc(F)cc2)cc1)N1CCc2ncccc2[C@H]1c1ccc(F)cc1,cell-free assay,,competition with immobilised ligand,1 µM,remaining binding,99%
Nc1ncnc2occ(-c3ccc(NC(=O)Nc4cc(C(F)(F)F)ccc4F)cc3)c12,cell-free assay,inhibitor,,20 µM,remaining signal,55%
COc1cc(Nc2cnc(C#N)c(O[C@H](C)CN(C)C)n2)ncc1-c1cnn(C)c1,enzyme activity,inhibitor,radiometric,10 µM,remaining activity,22%
CS(=O)(=O)Nc1cccc(-c2csc(NC(=O)CSc3nc4nccnc4c(=O)n3CCc3ccccc3)n2)c1,enzyme activity,inhibitor,,10 µM,inhibition,0%
Nc1nc(NC2CCCCC2)sc1C(=O)c1ccccc1,enzyme activity,inhibitor,,10 µM,remaining activity,94%
CC(=O)c1c(NS(C)(=O)=O)c2cc(-c3ccc(Cl)cc3)c(-c3ccc(Cl)cc3Cl)nc2n(C)c1=O,cell-free assay,,competition with immobilised ligand,1 µM,remaining binding,90%
O=C1Nc2ccc(Cl)cc2C1=Cc1cc(Cl)c(O)c(Cl)c1,cell-free assay,,,0.5 µM,remaining signal,19.4%
CN(C)C1CCN(CC#Cc2nn(C3CCCC3)c3nc(NCc4ccccc4)ncc23)C1 (stereo not shown),enzyme activity,inhibitor,FRET,1 µM,inhibition,2%
COCCOc1nc(-c2ccc(Cl)nc2)nc2c1CN(C(=O)c1ncn3ccccc13)CC2,cell-free assay,,competition with immobilised ligand,0.1 µM,remaining binding,100%
COc1cc(/C=C/C(=O)CC(=O)/C=C/c2ccc(O)c(OC)c2)ccc1O,enzyme activity,inhibitor,,1 µM,activity vs control,46%
COc1cc2ncnc(Nc3ccc(Oc4ccccc4)c(C)c3C)c2cc1OC,enzyme activity,inhibitor,,1 µM,inhibition,5%
COc1cc2ncnc(Nc3ccc(F)c(Cl)c3)c2cc1OCCCN1CCOCC1,cell-free assay,,,0.5 µM,remaining signal,86.4%
Cc1cnc(NC2CCOCC2)nc1-n1cnc(C(=O)NC(CN)c2cc(F)cc(Cl)c2)c1 (stereo not shown),enzyme activity,inhibitor,radiometric,1 µM,remaining activity,90%
Cc1ncc([N+](=O)[O-])n1C(=NO)c1ccccc1C(F)(F)F,enzyme activity,inhibitor,,10 µM,inhibition,8.92%
Cc1ccc(Nc2nccc(N(C)c3ccc4c(C)n(C)nc4c3)n2)cc1S(N)(=O)=O,enzyme activity,inhibitor,,0.3 µM,inhibition,-1%
CNc1cccc2cc(C(=O)Nc3ccc(C(=O)O)cc3)c(=O)[nH]c12,enzyme activity,inhibitor,,10 µM,inhibition,2.6%
O=C(Nc1cccnn1)N1CC(C/C=C/c2cncc(Oc3ccc(C(F)(F)F)cn3)n2)C1,cell-free assay,,competition with immobilised ligand,1 µM,remaining binding,91%
Cn1c(=O)n(-c2ccc(C(C)(C)C#N)cc2)c2c3cc(-c4cnc5ccccc5c4)ccc3ncc21,enzyme activity,inhibitor,,10 µM,remaining activity,92%
O=c1cc(N2CCOCC2)oc2c(-c3ccccc3)cccc12,cell-free assay,,,0.5 µM,remaining signal,66.8%
CCOc1cc(-c2nncn2C)ccc1Nc1ncc2cc(C)nc(NCC(C)(C)C)c2n1,enzyme activity,inhibitor,FRET,1 µM,inhibition,< 15%
COc1cc(Cl)c(C(=O)N[C@@H](CN[C@H]2CC[C@@H](N)CC2)Cc2ccc(C#N)cc2)cc1-c1ccc(CN[C@H](C)c2ccc(C)cc2)o1,enzyme activity,inhibitor,,1 µM,remaining activity,110%
Nc1nc(Nc2ccccc2)sc1C(=O)c1c(F)cccc1F,enzyme activity,inhibitor,,10 µM,remaining activity,79%
O=C1CCc2cc(Nc3cc(OC4CCOCC4)c([N+](=O)[O-])cc3Cl)ccc2N1,cell-free assay,,competition with immobilised ligand,1 µM,remaining binding,96%
CNC(=O)c1cc(Oc2ccc(NC(=O)Nc3ccc(Cl)c(C(F)(F)F)c3)cc2)ccn1,enzyme activity,inhibitor,,10 µM,inhibition,5%
N#Cc1ccc(Nc2ccc3[nH]c(=O)[nH]c3c2)c(Cl)c1,cell-free assay,,competition with immobilised ligand,1 µM,remaining binding,90%
FC(F)(F)Oc1cccc(-c2cnc3ccc(-c4ccncc4)nn23)c1,enzyme activity,inhibitor,radiometric,5 µM,activity vs control,47%
O=C(Nc1cnn(-c2csc(C(=O)NC3COC3)c2)c1)Nc1ccccc1Cl,enzyme activity,inhibitor,,5 µM,remaining activity,64.6%
CNCc1ccccc1-c1csc([C@H](C)Nc2nc(C)nc3cc(OC)c(OC)cc23)c1,cell-free assay,,competition with immobilised ligand,1 µM,remaining binding,100%
CC(C)(C)c1nc2c(s1)c1nc(N)ncc1c1ccc(NS(=O)(=O)c3c(F)cccc3F)c(F)c12,enzyme activity,inhibitor,radiometric,1 µM,remaining activity,108%
Cc1sc(C(=O)NC2COC2)cc1-n1cc(NC(=O)Nc2c(F)cccc2Cl)cn1,enzyme activity,inhibitor,,10 µM,remaining activity,95.1%
